Reference: paper PMC4945769 (British Journal of Pharmacology, 2016)

Key:
[1] = tested on: proteinase 3 (PR3); test: Onset studies: PR3 activity in rat blood and bone marrow lysates; format: in vivo; details: onset 1 (14 day study), bone marrow
Method in brief: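 Male Sprague Dawley rats received test compound orally twice daily, 3.6 and 10.7 mg·kg−1 8 h apart, for up to 14 days. Vehicle was citrate buffer pH 3.0. Blood and femoral marrow lysates (10^8 cells mL−1, Triton X-100) were incubated 15 min, then given the 5-FAM/QXL520 quenched peptide substrate. Fluorescence (ex 320–490, em 405–520 nm) was followed up to 60 min. Initial rate came from the linear portion.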

[2] = Plasma protein binding by equilibrium dialysis, rat plasma; format: in vitro ADME; details: 10 μM, 18 h at 37°C, mean, n of at least 3
Method in brief: (§1)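 Test compound at 10 μM final was added to plasma and dialysed against buffer across a 5 kD membrane in a rotating unit for 18 h at 37°C. Buffer and plasma-side aliquots were quenched in methanol and measured by LC–MS/MS. Free fraction is the mean of at least three studies.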

[3] = tested on: neutrophil elastase (NE); test: Onset studies: NE activity in rat blood and bone marrow lysates; format: in vivo; details: onset 1 (14 day study), bone marrow
Method in brief: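 Rats were dosed orally twice daily with test compound, 3.6 mg·kg−1 and then 10.7 mg·kg−1 8 h later, against citrate buffer pH 3.0 vehicle. Onset 1 ran 5, 8, 10, 12 or 14 days. Femurs were taken under isoflurane 2 h after the last dose. Marrow leukocytes were lysed on ice at 10^8 cells mL−1. Lysates received Methoxysuccinyl-Ala-Ala-Pro-Val-AMC and were read by fluorescence (ex 350–380, em 450–460 nm) for up to 60 min. Initial rate came from the linear range.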

[4] = molecular target: DPP1 (Homo sapiens, UniProt P53634); test: DPP1 activity cell assay; format: cell-based; details: read-out: DPP1 IC50, corrected for PPB; in vitro potency corrected for rat PPB
[5] = tested on: cathepsin G (CatG); test: Onset studies: CatG activity in rat blood and bone marrow lysates; format: in vivo; details: two onset studies, small assay window
Method in brief: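 Male Sprague Dawley rats (200–400 g) were dosed orally twice daily, 3.6 mg·kg−1 in the morning and 10.7 mg·kg−1 8 h later, for 5–14 days (onset 1) or 1–8 days (onset 2). Vehicle was 0.1 M citrate buffer, pH 3.0. Blood and femoral marrow cells were lysed at 10^8 cells mL−1 in Triton X-100 buffer. Lysates were incubated 15 min, then given N-succinyl-Ala-Ala-Pro-Phe-pNA and read by absorbance at 405 nm for 90–120 min. Initial rate was taken from the linear range.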

[6] = tested on: NSP activity; test: Pharmacokinetic/pharmacodynamic modelling of NSP activity in rat; format: in vivo
Method in brief: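 Rat NSP activity time courses were fitted with an indirect response model: production rate kin scaled by uninhibited DPP1 fraction 1 − C/(IC50 + C), loss rate kout, baseline taken as 100%. IC50 was the in vitro cell potency corrected for plasma protein binding. Exposure was simulated with a one-compartment PK model. kout was fitted to blood data from the onset study and bone marrow data from the recovery study.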

[7] = PK studies in the rat; format: in vivo; details: Sprague Dawley, plasma, intravenous, 1 mg·kg^−1
Method in brief: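 Male Sprague Dawley rats were given test compound at 1 mg·kg−1 IV or 3 mg·kg−1 orally; dose was set by syringe weight difference. Serial tail-vein blood was taken from 2 to 1440 min and centrifuged at 4°C. Plasma was stored at −20°C and then quantified by LC–MS/MS against calibration curves in control rat plasma. Parameters were derived by non-compartmental analysis.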

[8] = Plasma protein binding by equilibrium dialysis, human plasma; format: in vitro ADME; details: 10 μM, 18 h at 37°C, mean, n of at least 3
Method in brief: as §1

[9] = Prediction of human PK for AZ2; details: predicted

SMILES | days of treatment to reach maximum reduction in PR3 activity [1] | PPB (%free) [2] | days of treatment to reach maximum reduction in NE activity [3] | IC50 [4] | effect on CatG activity [5] | maximum reduction in protease activity in blood ([6]; onset studies) | clearance [7] | PPB (%free) [8] | maximum reduction in protease activity in bone marrow ([6]; recovery study) | CL [9]
N#Cc1ccc(-c2ccc(C[C@@H](C#N)NC(=O)[C@@H]3CCCCN3)cc2)cc1 [AZ1, (S)‐N‐((S)‐1‐cyano‐2‐(4′‐cyanobiphenyl‐4‐yl)ethyl)piperidine‐2‐carboxamide] | 8 days | 4.1 %free | 8 days | 140 nM | lack of effect | about 75% | 6.67 mL/min |  |  | 
N#Cc1ccc(-c2ccc(C[C@@H](C#N)NC(=O)C3(N)CCOCC3)cc2)cc1 [AZ2, (S)‐4‐amino‐N‐(1‐cyano‐2‐(4′‐cyanobiphenyl‐4‐yl)ethyl)tetrahydro‐2H‐pyran‐4‐carboxamide] |  | 11 %free |  |  |  |  | 1.67 mL/min | 9.1 %free | 90% | 3.4 L/h
